Sampled rows, rich in hits. Any-hit rate of the full collection: about 1.8%.
CHRM5 PAM: CHRM5 positive allosteric modulation; P08912; AID 624038; CHO-K1 hM5, Fluo-8 calcium, ACh EC20 PAM; 0% = ACh EC20, 100% = ACh EC100; activation, % at 3 µM; 360,000 compounds, 0.3% hits;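 active means activation above the run cutoff, the mean activation of all test compounds plus 3 SD, cut at about 18% in these data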
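Measured by: Fluo-8 calcium fluorescence; material: human M5 receptor in CHO-K1 cells; schedule: Post-acetylcholine fluorescence recording 140 s; benchmarks: low control EC20 acetylcholine (0%), high control EC100 acetylcholine (100%); read-out: Max/basal fluorescence ratio as % of EC20–EC100 ACh window; compound: single dose, 3 µM nominal final test concentration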
M5 ag: CHRM5 agonism in calcium assay | P08912 | CHO-K1 hM5 cells, Fluo-8 calcium fluorescence; 0% DMSO wells, 100% maximal acetylcholine response | activation, % at 3 µM | 360,000 compounds, 0.19% hits | AID 624037;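 active means activation above the run's mean over test compounds plus 3 SD, cut at about 23% in these data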;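 further: signal is peak over basal fluorescence ratio across the kinetic read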
M5 antag: antagonists of human muscarinic M5 receptor (CHRM5). P08912. CHO-hM5 cells, Fluo-8 calcium fluorescence, ACh EC80. inhibition, % at 3 µM. 360,000 compounds, 0.59% hits. AID 624040;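 active means inhibition above a per-plate cutoff, the mean of that plate's test compounds plus 3 SD, cut at about 27% in these data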;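 further: 0% = acetylcholine EC80 with DMSO and 100% = DMSO without agonist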
M4 PAM: potentiates acetylcholine response at human M4 receptor | 360,000 compounds, 0.4% hits | CHO-K1 hM4/Gqi5, Fluo-8 calcium fluorescence, ACh EC20; 0% = ACh EC20, 100% = maximal ACh | activation, % at 3 µM;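 active means activation above its plate's cutoff, the mean activation of sample wells plus 3 SD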
Target sequence (P08173 whole entry, looked up): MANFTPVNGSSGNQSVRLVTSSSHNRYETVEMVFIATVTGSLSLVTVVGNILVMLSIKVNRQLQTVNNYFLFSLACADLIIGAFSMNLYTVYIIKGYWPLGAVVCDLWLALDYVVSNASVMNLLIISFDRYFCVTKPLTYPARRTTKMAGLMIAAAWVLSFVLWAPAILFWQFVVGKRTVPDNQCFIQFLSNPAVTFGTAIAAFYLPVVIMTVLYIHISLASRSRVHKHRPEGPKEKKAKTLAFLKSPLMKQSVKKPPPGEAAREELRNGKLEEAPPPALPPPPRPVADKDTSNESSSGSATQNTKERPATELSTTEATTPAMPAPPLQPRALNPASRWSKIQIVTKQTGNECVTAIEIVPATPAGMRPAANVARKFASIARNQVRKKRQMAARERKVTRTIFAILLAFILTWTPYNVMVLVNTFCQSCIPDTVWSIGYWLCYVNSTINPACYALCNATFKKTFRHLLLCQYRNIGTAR
M4 ag: agonists of human muscarinic M4 receptor (CHRM4). 360,000 compounds, 0.14% hits. AID 624127. P08173. activation, % at 3 µM. CHO-K1 hM4/Gqi5, Fluo-8 calcium fluorescence; vehicle 0%, full acetylcholine response 100%;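 active means activation above the run mean over all test wells plus 3 SD, cut at about 32% in these data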;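 further: peak over basal fluorescence ratio per well then scaled between controls; 0% = DMSO wells and 100% = acetylcholine at EC100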
M4 antag: antagonists of human muscarinic M4 receptor (CHRM4) | P08173 | CHO-hM4 cells, ACh EC80, Fluo-8 calcium fluorescence | inhibition, % at 3 µM | 360,000 compounds, 0.73% hits;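 active means inhibition above its plate's cutoff, the mean inhibition of sample wells plus 3 SD, cut at about 27% in these data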;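 further: 0% = acetylcholine EC80 with DMSO and 100% = DMSO without agonist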
Numbers without * were called inactive.

SMILES	CHRM5 PAM	M5 ag	M5 antag	M4 PAM	M4 ag	M4 antag
O=C(NCc1ccccc1)C1C(=O)Nc2ccccc2C(=O)N1Cc1ccccc1 (configuration not stated)	-1	3	4	2	8	3
CNC(=S)NCc1ccc2[nH]c(C)cc2c1	18*	-3	1	5	0	-3
Cn1c(-c2ccc3c(c2)OCO3)cnc1NCc1ccc(Cl)cc1	-10	-7	3	-28	1	14
OC[C@H]1OC(O)[C@@H](O)[C@@H](O)[C@@H]1O (some centres not stated)	-5	1	3	-2	1	-7
O=C(O)CN1C(=O)NC2(CCOc3ccccc32)C1=O (configuration not stated)	6	-1	-1	-1	0	-1
CN(c1ccccc1)S(=O)(=O)c1cccc(NC(=O)c2ccc(Cl)c([N+](=O)[O-])c2)c1	-38	3	34*	-16	23	33*
O=C(CCNC(=O)c1ccco1)Nc1ccccc1	2	-1	9	16*	2	-12
CCOC(=O)NC(=O)/C(C#N)=C\NNc1ncc(C(F)(F)F)cc1Cl	2	-3	-11	1	0	-5
CCc1ccc(/C=C2\SC(=S)N(CCCC(=O)N3CCN(C)CC3)C2=O)cc1	-11	1	12	-4	7	6
Cc1ccc(S(=O)(=O)Oc2ccc(C)cc2/C=N/N=C2\NC(=O)C(C)S2)cc1 (configuration not stated)	18*	-9	-14	3	0	7
CC(NCC(=O)Nc1ccccc1C(=O)NC1CC1)c1cccc(C(F)(F)F)c1 (configuration not stated)	-4	8	-4	-4	12	-1
CC1=[N+](C)N(c2ccccc2)C(=O)C1N=C/C=C/c1ccccc1 (configuration not stated)	-31	-19	25	-15	2	58*
O=[N+]([O-])c1ccc(SCCO)nc1SCCO	-3	1	9	-1	1	-10
c1ccc(Nc2nc(N3CCOCC3)nc(N3CCOCC3)n2)cc1	5	-3	17	31*	1	3
Cc1cccc(C)c1NC(=O)CN(C)C(=O)c1ccc(OCc2ccccc2)cc1	7	1	-4	16*	1	-15
C=C1C2=C(C(=O)N1OC)[C@@H](O)[C@@](C)(O)[C@@H](CCCCC)O2	5	1	-5	22*	0	-17
CNc1nc(NCCOc2ccccc2Cl)c2sccc2n1	-13	11	10	-10	30	-7
CN1CCC(Oc2ccc(Sc3ccccc3)cc2)CC1	-10	-4	17	-17	12	34*
COc1ccc(-c2cc(C(=O)N3CCN(c4ccccc4O)CC3)c3ccccc3n2)cc1OC	-15	-3	28*	-8	15	19
COc1cc(C=C2C(=O)C=CC2=O)ccc1O	7	4	-2	-4	0	31*
CCOc1cc(S(=O)(=O)NCc2ccncc2)ccc1Cl	-15	5	60*	-16	23	36*
COc1ccc(NS(=O)(=O)c2ccc(C(=O)N(C)Cc3ccc(C)o3)cc2)cc1	-4	28*	-2	-4	14	-3
CN1CCC(OC(c2ccccc2)c2ccccc2)CC1	-19	-2	96*	-17	1	80*
O=C(COC(=O)C1CCN(S(=O)(=O)c2c(Cl)cccc2Cl)CC1)NCc1ccco1	-3	1	-2	-1	9	-6
Cc1csc(=O)n1CC(=O)Nc1ccc(Cl)c(Cl)c1	-7	0	8	-7	3	8
CN(C)n1cccc1/C=C(\C#N)S(=O)(=O)c1ccc(Cl)cc1	-4	-3	1	-7	0	4
CN1CCS/C1=C/C=C1/SC(=S)N(Cc2ccccc2)C1=O	-4	16	13	-7	9	21
